From ChEMBL document CHEMBL1122273, “5-sulfamoylorthanilic acids, a sulfonamide series with salidiuretic activity” (J Med Chem, 1983)

Key:
[1] = Dissociation constant, pK1 was determined using sodium salt
[2] = tested on: Canis familiaris; assay: Saluretic activity in the dog measured as concentration of Cl - in urinary excretion (2 animals/dose) at (dose 0.1 mg/Kg, perorally); type: functional, Canis lupus familiaris, Urine
Procedure, shortened: (§1)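 Male beagles trained to the procedures, food withdrawn 24 h before, tap water ad libitum. Bladder emptied by catheter, then 20 mL/kg tap water by stomach tube, plus 4 mL/kg orally at each hourly catheterization up to 8 h. The first 2 h of urine served as control. Compound given orally after the second catheterization. Urine from 1–6 h post-dose pooled; Na⁺ and K⁺ by flame photometry, Cl⁻ argentometrically, in mequiv/kg.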

[3] = tested on: Canis familiaris; assay: Saluretic activity in the dog measured as concentration of K+ in urinary excretion (2 animals/dose) at (dose 0.4 mg/Kg, perorally); type: functional, Canis lupus familiaris, Urine
Procedure, shortened: as §1

[4] = organism: Rattus norvegicus; assay: Saluretic activity in the rat measured as concentration of Na+ in urine; type: functional
Procedure, shortened: (§2)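 Rats deprived of food 24 h, water ad libitum, dosed 50 mg/kg by stomach tube as suspension in 2% starch, no extra water load. Groups of three in diuresis funnels; urine over first 5 h collected. Na⁺ and K⁺ by flame photometry, Cl⁻ argentometrically; expressed as mequiv/kg.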

[5] = tested on: Canis familiaris; assay: Saluretic activity in the dog measured as concentration of Na+ in urinary excretion (2 animals/dose) at (dose 0.1 mg/Kg, perorally); type: functional, Canis lupus familiaris, Urine
Procedure, shortened: (§3)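 Male beagles trained to rest on a table and to accept stomach tube and catheter. Food withdrawn 24 h before, tap water ad libitum. Bladder emptied by catheter, then 20 mL/kg tap water by stomach tube. Catheterized hourly up to 8 h with 4 mL/kg water orally each time; first 2 h urine served as control. Oral dosing after second catheterization. Pooled 1–6 h urine; Na⁺/K⁺ by flame photometry, Cl⁻ argentometrically.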

[6] = tested on: Canis familiaris; assay: Saluretic activity in the dog measured as concentration of Cl - in urinary excretion (2 animals/dose) at (dose 1.56 mg/Kg, perorally); type: functional, Canis lupus familiaris, Urine
Procedure, shortened: as §1

[7] = Partion coefficient in octanol/H2O system at pH=7; type: physicochemical
Procedure, shortened: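 Partition between octanol and Britton-Robinson buffer, measured across pH 0–13; value read at pH 7.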

[8] = tested on: Canis familiaris; assay: urinary excretion collected at 7-24 hr time after oral administration in dog (four animals per dose) dosed at 0.39 mg/kg.; type: functional, Canis lupus familiaris, Urine
[9] = tested on: Canis familiaris; assay: sodium excretion collected at 1-6 h time after oral administration in dog (four animals per dose) dosed at 0.05 mg/kg.; type: functional, Canis lupus familiaris
Procedure, shortened: (§4)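 Trained male beagles, four per dose, fasted 24 h with tap water ad libitum. After bladder emptying, given 20 mL/kg tap water by stomach tube, then 4 mL/kg at each hourly catheterization; 2 h control collection, then oral dosing. Urine volume and Na⁺ (flame photometry) reported for 1–6, 7–24 and 1–24 h post-dose periods.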

[10] = organism: Rattus norvegicus; assay: Diuretic activity in the rats, determined by a modified Lipschitz test; type: functional, Urine
Procedure, shortened: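 Modified Lipschitz test: rats deprived of water 24 h, grouped in threes of similar weight in diuresis funnels. Oral dose of 50 mg/kg, suspended in 2% starch solution, by stomach tube.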

[11] = tested on: Canis familiaris; assay: Saluretic activity in the dog measured as concentration of K+ in urinary excretion (2 animals/dose) at (dose 0.1 mg/Kg, perorally); type: functional, Canis lupus familiaris, Urine
Procedure, shortened: as §1

[12] = tested on: Canis familiaris; assay: Diuretic activity in the dog (2 animals/dose) at (dose 1.56 mg/Kg), when administered perorally; type: functional, Canis lupus familiaris, Urine
Procedure, shortened: (§5)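 Trained male beagles, fasted 24 h with tap water ad libitum. Bladder emptied by catheter, then 20 mL/kg tap water by stomach tube, with 4 mL/kg water at each hourly catheterization up to 8 h. The first 2 h of urine served as control. Oral dosing came after the second catheterization, and 1–6 h urine was pooled. Na⁺ and K⁺ were measured by flame photometry, Cl⁻ argentometrically, in mequiv/kg.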

[13] = tested on: Canis familiaris; assay: sodium excretion collected at 7-24 hr time after oral administration in dog (four animals per dose) dosed at 0.39 mg/kg.; type: functional, Canis lupus familiaris
Procedure, shortened: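 Trained male beagles, food withdrawn 24 h beforehand with tap water ad libitum. Bladder emptied by catheter, then 20 mL/kg tap water by stomach tube. Catheterized hourly (up to 8 h) with 4 mL/kg water orally each time. First 2 h of urine served as control. Compound given orally after second catheterization. Na⁺ measured flame-photometrically, in mequiv/kg.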

[14] = Dissociation constant, pK2 was determined using sodium salt
[15] = tested on: Canis familiaris; assay: Diuretic activity in the dog (2 animals/dose) at (dose 0.4 mg/Kg), when administered perorally; type: functional, Canis lupus familiaris, Urine
Procedure, shortened: as §5

[16] = tested on: Canis familiaris; assay: Saluretic activity in the dog measured as concentration of Cl - in urinary excretion (2 animals/dose) at (dose 0.4 mg/Kg, perorally); type: functional, Canis lupus familiaris, Urine
Procedure, shortened: as §1

[17] = organism: Rattus norvegicus; assay: Saluretic activity in the rat measured as concentration of chloride in urine; type: functional
Procedure, shortened: as §2

[18] = It is the ratio, measured as saluretic activity in the dog as concentration of Na+ in urinary excretion (dose 0.1 mg/Kg, perorally) to that of K; type: functional, Urine
Procedure, shortened: as §5

[19] = It is the ratio, measured as saluretic activity in the dog as concentration of Cl- in urinary excretion (dose 0.1 mg/Kg, perorally) to that of (Na+)+(K+); type: functional, Urine
Procedure, shortened: as §5

[20] = tested on: Canis familiaris; assay: Diuretic activity in the dog (2 animals/dose) at (dose 0.1 mg/Kg), when administered perorally; type: functional, Canis lupus familiaris, Urine
Procedure, shortened: as §5

[21] = Solubility of compound in water was determined; type: physicochemical; conditions: buffer
[22] = tested on: Canis familiaris; assay: Saluretic activity in the dog measured as concentration of Na+ in urinary excretion (2 animals/dose) at (dose 1.56 mg/Kg, perorally); type: functional, Canis lupus familiaris, Urine
Procedure, shortened: as §3

[23] = It is the ratio, measured as saluretic activity in the dog as concentration of Na+ in urinary excretion (dose 0.4 mg/Kg, perorally) to that of K; type: functional, Urine
Procedure, shortened: as §5

[24] = tested on: Canis familiaris; assay: sodium excretion collected at 7-24h time after oral administration in dog (four animals per dose) dosed at 0.05 mg/kg.; type: functional, Canis lupus familiaris
Procedure, shortened: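 Trained male beagles, four per dose, fasted 24 h with tap water ad libitum. The bladder was emptied by catheter, then 20 mL/kg tap water was given by stomach tube. Dogs were catheterized hourly with 4 mL/kg water orally each time, and the first 2 h served as control. Compound was given orally after the second catheterization. Urine volume and flame-photometric Na⁺ were measured over 1-6, 7-24 and 1-24 h.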

[25] = organism: Rattus norvegicus; assay: Saluretic activity in the rat measured as concentration of K+ in urine; type: functional
Procedure, shortened: as §2

[26] = tested on: Canis familiaris; assay: Saluretic activity in the dog measured as concentration of K+ in urinary excretion (2 animals/dose) at (dose 1.56 mg/Kg, perorally); type: functional, Canis lupus familiaris, Urine
Procedure, shortened: as §1

[27] = tested on: Canis familiaris; assay: sodium excretion collected at 7-24 hr time after oral administration in dog (four animals per dose) at dose 0.39 mg/kg.; type: functional, Canis lupus familiaris
Procedure, shortened: as §4

[28] = organism: Rattus norvegicus; assay: Effect on Urine flow in rats in comparison to furosemide activity
[29] = tested on: Canis familiaris; assay: Saluretic activity in the dog measured as concentration of Na+ in urinary excretion (2 animals/dose) at (dose 12.5 mg/Kg, perorally); type: functional, Canis lupus familiaris, Urine
Procedure, shortened: as §3

[30] = tested on: Canis familiaris; assay: Saluretic activity in the dog measured as concentration of Cl - in urinary excretion (2 animals/dose) at (dose 12.5 mg/Kg, perorally); type: functional, Canis lupus familiaris, Urine
Procedure, shortened: as §1

[31] = tested on: Canis familiaris; assay: Diuretic activity in the dog (2 animals/dose) at (dose 12.5 mg/Kg), when administered perorally; type: functional, Canis lupus familiaris, Urine
Procedure, shortened: as §5

| SMILES | pKa [1] | Saldiuretic activity [2] | Saluretic activity [3] | Saluretic activity [4] | Saluretic activity [5] | Saldiuretic activity [6] | Partition coefficient [7] | Diuretic activity [10] | Saluretic activity [11] | Diuretic activity [12] | pKa [14] | Diuretic activity [15] | Saldiuretic activity [16] | Saluretic activity [17] | Ratio [18] | Ratio [19] | Diuretic activity [20] | Solubility [21] | Saluretic activity [22] | Ratio [23] | also measured |
| --- | --- | --- | --- | --- | --- | --- | --- | --- | --- | --- | --- | --- | --- | --- | --- | --- | --- | --- | --- | --- | --- |
| CN(c1ccccc1)c1cc(NCc2ccco2)c(S(=O)(=O)[O-])cc1S(N)(=O)=O.[Na+] | 1 | 3.99 m equiv 6hr-1 kg-1 | 1.28 m equiv 6hr-1 kg-1 | 8.2 m equiv 5hr-1 kg-1 | 3.08 m equiv 6hr-1 kg-1 | 6.79 m equiv 6hr-1 kg-1 | 0.28 | 4.6 mL/kg | 0.72 m equiv 6hr-1 kg-1 | 69.4 ml kg-1 6hr-1 | 10.5 | 75.3 ml kg-1 6hr-1 | 6.34 m equiv 6hr-1 kg-1 | 9.4 m equiv 5hr-1 kg-1 | 4.3 | 1.1 | 54.3 ml kg-1 6hr-1 | 4% | 5.74 m equiv 6hr-1 kg-1 | 4.1 | Urinary excretion [8]: 20.4 mL/kg; Na+ excretion [9]: 1.29 mequiv kg-1; Na+ excretion [13]: 0.55 mequiv kg-1; Na+ excretion [24]: 0.22 mequiv kg-1; Saluretic activity [25]: 2.4 m equiv 5hr-1 kg-1; Saldiuretic activity [26]: 1.17 m equiv 6hr-1 kg-1 |
| NS(=O)(=O)c1cc(S(=O)(=O)[O-])c(NCc2ccco2)cc1Oc1ccccc1.[Na+] | 0.5 | 0.27 m equiv 6hr-1 kg-1 | 0.34 m equiv 6hr-1 kg-1 | 7 m equiv 5hr-1 kg-1 | 1.19 m equiv 6hr-1 kg-1 | 5.47 m equiv 6hr-1 kg-1 | 0.12 | 4.1 mL/kg | 0.15 m equiv 6hr-1 kg-1 | 71.4 ml kg-1 6hr-1 | 10.2 | 36.4 ml kg-1 6hr-1 | 1.65 m equiv 6hr-1 kg-1 | 9.6 m equiv 5hr-1 kg-1 | 1.2 | 0.8 | 30 ml kg-1 6hr-1 | 20% | 4.89 m equiv 6hr-1 kg-1 | 3.5 | Na+ excretion [27]: 0.47 mequiv kg-1; Volume [28]: 0.909 mL/min/kg; Saluretic activity [29]: 6.49 m equiv 6hr-1 kg-1; Saldiuretic activity [30]: 7.13 m equiv 6hr-1 kg-1; Diuretic activity [31]: 74.3 ml kg-1 6hr-1; Saluretic activity [25]: 2.1 m equiv 5hr-1 kg-1; Saluretic activity [26]: 1 m equiv 6hr-1 kg-1 |
